An excerpt weighted towards active compounds, which were near 0.72% of everything screened.
bIAP activator: bovine intestinal alkaline phosphatase activators, primary screen, biochemical, bovine IAP, CDP-star luminescence. alkaline phosphatase, intestinal [Bos taurus]. purified bovine IAP, 30 min; stronger effect = higher value; fold of DMSO-control signal, blank-subtracted. activation factor at 20 µM. 0.17% of 200,000 active. AID 1016, 2008;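 active = activation factor of 2 or more at 20 µM, a signal rise over negative controls twice the positive control's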
mIAP block: inhibitors of mouse IAP, primary screen, biochemical, luminescence, uHTS; intestinal alkaline phosphatase [Mus musculus]; purified mouse IAP, CDP-Star luminescence, 30 min; inhibition, % at 10 µM; 0.2% of 330,000 active; AID 2806, 2010;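 active = inhibition of at least 40% at 10 µM in the primary screen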
hIAP inh: human IAP inhibitors, primary screen, biochemical, luminescence, uHTS | purified IAP, CDP-Star luminescence, 30 min | AID 2544, 2010 | 0.12% of 330,000 active | Intestinal-type alkaline phosphatase (Homo sapiens), P09923 | inhibition, % at 10 µM;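 active = inhibition reaching a set limit with compound at 10 µM in the primary screen, cut at about 35% in these data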
Target sequence (P09923 whole entry, looked up): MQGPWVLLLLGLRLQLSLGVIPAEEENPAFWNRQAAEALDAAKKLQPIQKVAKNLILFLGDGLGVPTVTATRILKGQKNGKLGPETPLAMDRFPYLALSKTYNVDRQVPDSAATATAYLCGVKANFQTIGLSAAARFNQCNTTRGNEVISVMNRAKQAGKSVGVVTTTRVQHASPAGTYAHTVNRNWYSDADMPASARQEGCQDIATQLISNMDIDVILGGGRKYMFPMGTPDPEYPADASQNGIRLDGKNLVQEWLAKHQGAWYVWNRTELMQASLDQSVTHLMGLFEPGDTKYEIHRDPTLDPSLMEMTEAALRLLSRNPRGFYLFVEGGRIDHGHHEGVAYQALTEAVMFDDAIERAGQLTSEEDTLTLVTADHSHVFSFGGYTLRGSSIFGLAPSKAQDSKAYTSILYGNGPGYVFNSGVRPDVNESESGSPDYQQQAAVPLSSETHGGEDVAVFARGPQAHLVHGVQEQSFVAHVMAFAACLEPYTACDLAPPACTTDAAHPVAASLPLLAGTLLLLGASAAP
hIAP activ: human IAP activators, primary screen, biochemical, luminescence, uHTS. purified human IAP, CDP-Star luminescence, 30 min; stronger effect = higher value; 1 = vehicle-only enzyme, 0 = enzyme-free background. activation factor at 10 µM. 0.16% of 330,000 active. AID 2524, 2010;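 active = activation factor of the enzyme at least 2-fold when tested at 20 µM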
bIAP inhibitor: bovine intestinal alkaline phosphatase inhibitors, primary screen, selectivity assay for TNAP inhibitor project, biochemical, bovine IAP, CDP-star luminescence. alkaline phosphatase, intestinal [Bos taurus]. purified bovine IAP, 30 min. inhibition, % at 20 µM. 190,000 tested, under 10 active;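 active = over 50% inhibition of intestinal alkaline phosphatase at 20 µM in the single-dose screen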
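System: purified bovine intestinal alkaline phosphatase (IAP) enzyme; Input: IAP diluted 1/65,000,000 in the well; Measured by: CDP-star luminescence signal; Compound dosing: 20 µM single dose; Incubation: 30 min reaction at room temperature.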
mIAP activ: activators of mouse IAP, primary screen, biochemical, luminescence, uHTS. intestinal alkaline phosphatase [Mus musculus]. muIAP, CDP-Star luminescence, 30 min; stronger effect = higher value; 1 = vehicle-only enzyme signal, 0 = enzyme-free wells. activation factor at 10 µM. 0.24% of 330,000 active. AID 2805, 2010;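 active = activation factor of at least 2 at 20 µM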
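also added = chemiluminescent substrate CDP-Star | test system = mouse IAP enzyme | signal = chemiluminescence readout | compound = DMSO-dissolved test compounds | incubation = 30 min at room temperature | benchmarks = DMSO wells, no-enzyme wells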
Each line names hits and unclear results; the compound was inactive in the other large screens.

CSc1cccc(N2C(=O)C3CCCN3C2=S)c1 (configuration not stated)	none (no result: bIAP activator, bIAP inhibitor)
CCOC(=O)[C@@H]1[C@H]2COc3cc(OC)ccc3[C@@H]2N2C(=O)N(c3ccc(F)cc3)C(=O)[C@@]12C	none (no result: bIAP activator, bIAP inhibitor)
Cc1ccc(N=C2NC(=O)/C(=C\c3ccco3)S2)cc1	mIAP block 45
COc1cc(/C=C2\CC/C(=C\c3cc(OC)c(O)c(OC)c3)C2=O)cc(OC)c1O	mIAP block 56 (no result: bIAP inhibitor)
NC1=NC2(CCCCC2)N=C(Nc2ccc(Br)cc2)N1	mIAP activ 4.3
COc1ccc(N2CSC3=C(C#N)C(c4cccs4)CC(=O)N3C2)cc1 (configuration not stated)	mIAP block 44
O=C(Cc1ccccc1Cl)Nc1cccc(S(=O)(=O)N2CCCCCC2)c1	mIAP activ 2.13 (no result: bIAP activator, bIAP inhibitor)
O=C(/C=C/c1ccco1)NC(=S)Nc1ccc(O)c(-c2nc3ccccc3s2)c1	mIAP block 53
Cc1ccc(S(=O)(=O)N(CC(=O)Nc2cccc(N(C)S(C)(=O)=O)c2)c2ccc(Cl)c(Cl)c2)cc1	mIAP activ 2.6
CCOP(=O)(OCC)C(NC(=O)Nc1ccc(Cl)cc1)c1ccccc1 (configuration not stated)	mIAP activ 2
CCOc1cc(/C=C2\NC(=S)N(c3c(C)n(C)n(-c4ccccc4)c3=O)C2=O)ccc1O	mIAP block 42
Cc1ccc(C(=O)Nn2cnnc2)cc1	none (no result: bIAP activator, bIAP inhibitor)
CC1CCCCN1CC(=O)Nc1sc2c(c1C#N)CCC2 (configuration not stated)	none
O=C(CNS(=O)(=O)c1ccc([N+](=O)[O-])cc1)N/N=C\c1ccc(O)cc1	none (no result: bIAP activator, bIAP inhibitor)
S=C(Nc1cc(Cl)cc(Cl)c1)NC1CCN(Cc2ccccc2)CC1	mIAP activ 3.2 (no result: bIAP activator, bIAP inhibitor)
C=C(C)c1cccc(C(C)(C)NC(=O)Nc2ccc(OC)cc2)c1	none
COc1ccc(C(C(=O)NC2CCCC2)N(Cc2cccnc2)C(=O)Cc2cccs2)cc1OC (configuration not stated)	none (no result: bIAP activator, bIAP inhibitor)
O=c1oc(-c2cccs2)nc2sc3c(c12)CCC3	none
CCC1(CC)NC(=O)N(CC(=O)N2CCN(S(=O)(=O)c3cccc(F)c3)CC2)C1=O	none (no result: bIAP activator, bIAP inhibitor)
CCN(c1ccccc1)S(=O)(=O)c1cccc(C(=O)Nc2ccc(C)cn2)c1	none (no result: bIAP activator, bIAP inhibitor)
CCN(CC)S(=O)(=O)c1ccc(N2CCOCC2)c(NC(=S)NC(=O)c2ccco2)c1	none (no result: bIAP activator, bIAP inhibitor)
c1ccc2c(c1)CCN(c1ncnc3c1[nH]c1ccccc13)C2	bIAP activator 2.1
COc1cc([C@H]2c3[nH]c4ccccc4c3C[C@H]3C(=O)N4[C@@H](c5cc(OC)c(OC)c(OC)c5)c5[nH]c6ccccc6c5C[C@H]4C(=O)N23)cc(OC)c1OC	mIAP activ 3.8
CC(=O)OCC(=O)[C@@]1(O)CC[C@H]2[C@@H]3CCC4=CC(=O)C=C[C@]4(C)[C@H]3[C@@H](O)C[C@@]21C	bIAP activator 380 (no result: bIAP inhibitor)
O=C(NS(=O)(=O)Oc1cccc(Cl)c1Cl)OC[C@@H]1CCCN2CCCCC12 (some centres not stated)	none
Cc1ccc(SCC(=O)Nc2ccc(N3CCN(C)CC3)c(F)c2)c(C)c1	mIAP block 42.3
C/C(Cc1ccccc1)=N\NC(=O)CNC(=O)c1ccccc1Br	none
CCOc1ccc(S(=O)(=O)NCc2cccnc2)c2ccccc12	none (no result: bIAP activator, bIAP inhibitor)
CCOc1ccccc1N1CC(C(=O)NC2CCCCCC2)CC1=O (configuration not stated)	none (no result: bIAP activator, bIAP inhibitor)
CC(C)CCNC(=O)c1ccc2c(SCC(=O)O)c3c(nc2c1)CCCC3	bIAP activator 2.4
CCCCOC(=O)c1ccc(NC(=O)Nc2ccc(OC)c(OC)c2)cc1	mIAP activ 2.15
Cc1cc2nc(C3CCN(CC4COc5ccccc5O4)CC3)[nH]c2cc1C (configuration not stated)	bIAP activator 4.5
O=C(N/N=C/c1ccc(Cl)cc1)Nc1ccccc1	none
CN(C(=O)CSc1nnc(CNC(=O)c2ccccc2)o1)c1ccccc1	none (no result: bIAP activator, bIAP inhibitor)
C[C@]12C=CC(=O)C=C1CC[C@@H]1C2C(O)C[C@@]2(C)C1CC[C@]2(O)C(=O)COC(=O)CCC(=O)NC(CC(=O)O)C(=O)O (some centres not stated)	none (no result: bIAP activator, bIAP inhibitor)
COC(=O)[C@]12C(=O)NC[C@H](CN1c1ccc(C(F)(F)F)cc1)N2C	none (no result: bIAP activator, bIAP inhibitor)
Fc1ccc(N2CCN(Cc3c[nH]c4ccccc34)CC2)cc1	hIAP inh 38 (no result: bIAP activator, bIAP inhibitor)
Cc1cc(C)c(C)c(S(=O)(=O)N2CCC(C(=O)N3CCCC3)CC2)c1C	none (no result: bIAP activator, bIAP inhibitor)
COc1ccccc1CNC(=O)C1CCC(CNS(=O)(=O)c2cccc3cccnc23)CC1 (configuration not stated)	none (no result: bIAP activator, bIAP inhibitor)
COc1cccc(NC(=S)NC2CC3CCCC(C2)N3CC(C)C)c1 (configuration not stated)	mIAP activ 2.8
S=C(NCc1ccccc1)NC1CCCc2ccccc21 (configuration not stated)	mIAP activ 2.6
O=C(Nc1ccc(Br)cc1)Nc1ccccc1F	mIAP activ 2.2
N#Cc1sc2nc(C3CC3)cc(-c3ccccc3)c2c1N	none
COc1ccc(-c2cc(NCc3ccccn3)n3ncnc3n2)cc1	bIAP activator 7.4
O=C(Oc1ccccc1C(=O)N1CCOCC1)c1ccc(Br)cc1	bIAP activator 2.2
COc1ccc(CNC(=S)NC(C)CCc2ccccc2)cc1 (configuration not stated)	mIAP activ 2.4
Cc1csc(NC(=O)C(Cc2ccccc2)n2cccc2)n1 (configuration not stated)	mIAP block 43.2
CC(C)c1ccc(/C=C/c2ccc(=O)n(C)n2)cc1	none
COc1ccccc1CNC(=O)CSCc1cnn(-c2ccccc2)c1-n1cccc1	bIAP activator 3.6
O=C(Oc1ccccc1C(=O)N1CCOCC1)c1ccc(F)cc1	none (no result: bIAP activator, bIAP inhibitor)
C#CCOCCOCCOCCNc1nc(N2CCN(C(=O)CCCCCCCCCCNC(=O)Cn3cc(CCCCCN)nn3)CC2)nc(N2CCN(C(=O)CCCCCCCCCCNC(=O)[C@@H](CCC(=O)O)n3cc(CCCCCN)nn3)CC2)n1	none (no result: bIAP activator, bIAP inhibitor)
COC(=O)N/N=C(C)\C=C\c1ccco1	bIAP activator 6.4
C/C(CC(=O)NC(C)C)=N\NC(=O)COc1cc(C)c(Br)cc1Br	bIAP activator 2.6
